Nine compounds from article PMC3114175 (Bioorganic & medicinal chemistry, 2011) can be followed below.

The target in one assay is T1, TLR7 (Homo sapiens, UniProt Q9NYK1).
T1 sequence (Q9NYK1 27-1049): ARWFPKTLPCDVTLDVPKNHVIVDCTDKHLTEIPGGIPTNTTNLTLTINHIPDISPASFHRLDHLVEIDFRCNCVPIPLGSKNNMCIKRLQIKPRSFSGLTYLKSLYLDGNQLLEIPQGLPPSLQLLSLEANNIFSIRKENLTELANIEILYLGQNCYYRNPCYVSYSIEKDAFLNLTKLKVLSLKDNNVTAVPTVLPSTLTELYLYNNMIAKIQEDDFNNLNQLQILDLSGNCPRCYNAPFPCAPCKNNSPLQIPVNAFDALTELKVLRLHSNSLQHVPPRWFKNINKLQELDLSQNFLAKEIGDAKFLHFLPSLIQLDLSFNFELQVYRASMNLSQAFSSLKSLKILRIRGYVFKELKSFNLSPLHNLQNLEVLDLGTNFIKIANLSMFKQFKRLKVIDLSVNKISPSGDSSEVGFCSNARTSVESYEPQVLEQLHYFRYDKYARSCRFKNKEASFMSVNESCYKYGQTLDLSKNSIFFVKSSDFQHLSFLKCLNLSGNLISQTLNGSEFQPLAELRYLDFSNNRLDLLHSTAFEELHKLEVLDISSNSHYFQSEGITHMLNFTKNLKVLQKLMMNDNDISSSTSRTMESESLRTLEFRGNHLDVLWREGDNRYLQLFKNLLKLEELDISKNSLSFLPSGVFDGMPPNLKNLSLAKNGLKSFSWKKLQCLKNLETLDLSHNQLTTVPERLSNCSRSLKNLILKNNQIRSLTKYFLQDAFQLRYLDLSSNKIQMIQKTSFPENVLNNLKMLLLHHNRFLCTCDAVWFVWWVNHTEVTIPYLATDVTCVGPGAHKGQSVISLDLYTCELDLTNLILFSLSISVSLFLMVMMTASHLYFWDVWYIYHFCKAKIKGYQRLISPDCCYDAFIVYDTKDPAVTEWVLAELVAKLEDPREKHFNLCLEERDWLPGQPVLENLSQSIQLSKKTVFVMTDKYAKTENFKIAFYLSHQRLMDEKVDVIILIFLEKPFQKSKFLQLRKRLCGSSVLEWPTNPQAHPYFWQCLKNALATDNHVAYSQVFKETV
Kind of assay: TLR7 antagonism reporter gene assay. It counts as cell-based. A digest of the protocol:
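HEK-Blue-7 cells (HEK293 stably expressing TLR7 plus NF-κB/AP-1-driven secreted alkaline phosphatase reporter) were kept in selection medium with zeocin and normocin and grown to confluency. They were stimulated with gardiquimod at 1 μg/mL, or 250 ng/mL for Schild analysis, with serially diluted test compound (top 250 μM) added concurrently. After overnight incubation, supernatant sAP was read with chromogen at 620 nm. Replicates were duplicate or quadruplicate.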
(In general: A reporter such as luciferase makes a cellular process visible.)

A further assay addresses T2, TLR8 (Homo sapiens, UniProt Q9NR97).
T2 sequence (Q9NR97 27-1041): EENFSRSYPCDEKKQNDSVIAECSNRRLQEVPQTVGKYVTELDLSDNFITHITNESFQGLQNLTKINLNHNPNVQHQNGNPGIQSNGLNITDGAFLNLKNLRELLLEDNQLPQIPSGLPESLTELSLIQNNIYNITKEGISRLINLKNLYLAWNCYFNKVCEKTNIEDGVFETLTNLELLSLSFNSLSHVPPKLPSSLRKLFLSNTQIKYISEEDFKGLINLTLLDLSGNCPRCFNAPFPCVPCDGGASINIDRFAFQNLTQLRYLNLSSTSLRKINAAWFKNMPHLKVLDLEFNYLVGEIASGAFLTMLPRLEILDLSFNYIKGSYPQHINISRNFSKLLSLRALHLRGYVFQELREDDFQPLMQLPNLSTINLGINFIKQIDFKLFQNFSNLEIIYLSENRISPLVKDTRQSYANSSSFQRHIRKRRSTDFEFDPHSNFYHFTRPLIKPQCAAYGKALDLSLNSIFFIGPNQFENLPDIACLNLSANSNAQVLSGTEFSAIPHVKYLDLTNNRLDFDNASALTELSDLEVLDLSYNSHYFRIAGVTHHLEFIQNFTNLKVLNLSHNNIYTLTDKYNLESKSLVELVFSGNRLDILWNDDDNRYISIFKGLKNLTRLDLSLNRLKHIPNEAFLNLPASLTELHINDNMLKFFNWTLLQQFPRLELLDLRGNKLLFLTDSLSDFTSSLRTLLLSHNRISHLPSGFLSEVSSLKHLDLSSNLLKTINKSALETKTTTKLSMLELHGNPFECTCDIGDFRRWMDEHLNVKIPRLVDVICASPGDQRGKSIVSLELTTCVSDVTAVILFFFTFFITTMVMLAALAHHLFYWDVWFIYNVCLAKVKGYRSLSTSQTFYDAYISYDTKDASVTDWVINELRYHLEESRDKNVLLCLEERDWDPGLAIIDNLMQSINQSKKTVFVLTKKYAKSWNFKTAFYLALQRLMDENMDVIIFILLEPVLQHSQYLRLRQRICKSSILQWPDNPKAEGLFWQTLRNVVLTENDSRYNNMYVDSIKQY
Kind of assay: TLR8 antagonism reporter gene assay. It counts as cell-based.

pIC50: −log10 of the molar value.

With `CC(C)(O)Cn1c(C2CCCCC2)nc2c3ccccc3ncc21` [Compound 4c], the pIC50 – broadly, the negative decadic logarithm of the IC50, by convention in mol/L – against TLR7 was < 3.60.
As to `CCNCc1nc2c3ccccc3nc(NC(=O)c3ccccc3)c2n1CC(C)(C)O` [Compound 11, N-(2-((ethylamino)methyl)-3-(2-hydroxy-2-methylpropyl)-3H-imidazo[4,5-c]quinolin-4-yl)benzamide], the pIC50 against TLR7 is < 3.60.
Regarding `CCCCCCCCCc1nc2c3ccccc3ncc2n1C` [Compound 8d], the “TLR7-inhibitory activity” value on TLR7 is “low micromolar TLR7-inhibitory activity”.
As for `CC(C)(O)Cn1c(-c2ccccc2)nc2c3ccccc3ncc21` [Compound 4b, 2-methyl-1-(2-phenyl-3H-imidazo[4,5-c]quinolin-3-yl)propan-2-ol], the pIC50 at TLR7 is < 3.60.
As for `COc1ccc(Cn2c(-c3ccccc3)nc3c4ccccc4[n+](Cc4ccc(OC)cc4)cc32)cc1` [Compound 12, 3,5-bis(4-methoxybenzyl)-2-phenyl-3H-imidazo[4,5-c]quinolin-5-ium], the “Mode of inhibition by Schild analyses” value on TLR7 (agonist gardiquimod 1 μg/mL and 250 ng/mL) is “competitive”.
Turning to `COc1ccc(Cn2c(-c3ccccc3)nc3c4ccccc4ncc32)cc1` [Compound 5b, 3-(4-methoxybenzyl)-2-phenyl-3H-imidazo[4,5-c]quinoline], the pIC50 against TLR8 and against TLR7 was < 3.60 in each case.
Take `CCNCc1nc2c3ccccc3ncc2n1CCCO` [Compound 6a, 3-(2-((ethylamino)methyl)-3H-imidazo[4,5-c]quinolin-3-yl)propan-1-ol]: the pIC50 against TLR8 and against TLR7 was < 3.60 in each case.
On to `C#CCn1c(CCCCCCCCC)nc2c3ccccc3ncc21` [Compound 7d], for which the “TLR7-inhibitory activity” value on TLR7 is given as “low micromolar TLR7-inhibitory activity”.
For the compound `CCNCc1nc2c3ccccc3[n+]([O-])cc2n1CC(C)(C)O` [Compound 10, 2-((ethylamino)methyl)-3-(2-hydroxy-2-methylpropyl)-3H-imidazo[4,5-c]quinoline 5-oxide], the pIC50 at TLR7 was < 3.60.
